What was measured:
HT-29 = assay: Cytotoxicity against human HT-29 cells after 48 hrs by MTT assay; format: functional, cell-based; settings: HT-29, 48 h
Procedure, shortened: (§1)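 Cells seeded at 5 × 10⁴ cells/mL and allowed to settle 2 h (K562) or overnight (HepG2, HT-29). Compound in DMSO added, then 48 h further culture. Viability read by MTT with a microplate reader, normalized to DMSO-treated controls set as 100%. IC₅₀ obtained by nonlinear regression; each compound measured three times.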

HepG2 = assay: Cytotoxicity against human HepG2 cells after 48 hrs by MTT assay; format: functional, cell-based; settings: HepG2, 48 h; procedure, shortened: as §1
K562 [1] = assay: Cytotoxicity against human K562 cells after 48 hrs by MTT assay; format: functional, cell-based; settings: K562, 48 h; procedure, shortened: as §1
K562 [2] = assay: Induction of apoptosis in human K562 cells at 30 nM after 12 hrs using annexin V-FITC and propidium iodide staining by flow cytometric analysis relative to control; format: functional
Procedure, shortened: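 K562 cells cultured without or with 30 nM compound for 12 h. 1 × 10⁶ cells resuspended in binding buffer containing annexin V-FITC and propidium iodide and incubated 15 min. Further binding buffer added, then cells analysed by flow cytometry for phosphatidylserine exposure.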

Row | SMILES | IC50 (HT-29) | IC50 (HepG2) | IC50 (K562 [1]) | Activity (K562 [2])
1 | COC(=O)/C=C/c1ccc2c(c1)CC(=O)N2Cc1ccc(Br)cc1 | > 10000 nM | > 10000 nM | 3160 nM | –
2 | COC(=O)/C=C/c1ccc2c(c1)C(=O)C(=O)N2Cc1ccc(F)cc1 | 60 nM | 40 nM | 30 nM | –
3 | COC(=O)/C=C/c1ccc2c(c1)/C(=N/O)C(=O)N2Cc1ccc(OC)cc1 | 4940 nM | 3560 nM | 2110 nM | –
4 | COC(=O)/C=C/c1ccc2c(c1)C(=O)C(=O)N2Cc1ccc(C(F)(F)F)cc1 | 40 nM | 70 nM | 40 nM | –
5 | CCCCc1ccc2c(c1)C(=O)C(=O)N2 | > 10000 nM | > 10000 nM | > 10000 nM | –
6 | COc1ccc2c(c1)C(=O)C(=O)N2 [5-METHOXYISATIN] | > 10000 nM | > 10000 nM | > 10000 nM | –
7 | COC(=O)/C=C/c1ccc2c(c1)C(=O)C(=O)N2Cc1ccc(Cl)cc1 | 60 nM | 40 nM | 30 nM | –
8 | O=C1C(=O)N(Cc2ccc(Br)cc2)c2ccc(/C=C/C(=O)N3CCOCC3)cc21 | 4590 nM | 7790 nM | 1380 nM | –
9 | COC(=O)/C=C/c1ccc2c(c1)C(=O)C(=O)N2Cc1ccc(Cl)c(Cl)c1 | 210 nM | 160 nM | 60 nM | –
10 | COc1ccc(CN2C(=O)C(=O)c3cc(/C=C/C(=O)N4CCCC4)ccc32)cc1 | 5230 nM | 7810 nM | 460 nM | –
11 | O=C1Nc2ccccc2C1=O [ISATIN] | > 10000 nM | > 10000 nM | > 10000 nM | –
12 | O=C1C(=O)N(Cc2ccc(Br)cc2)c2ccc(/C=C/C(=O)N3CCCC3)cc21 | 4420 nM | 6300 nM | 1710 nM | –
13 | COC(=O)/C=C/c1ccc2c(c1)C(=O)C(=O)N2Cc1ccc(Br)cc1 | 30 nM | 40 nM | 6 nM | 32.2%
14 | COC(=O)/C=C/c1ccc2c(c1)CC(=O)N2Cc1ccc(OC)cc1 | 3720 nM | 9170 nM | 990 nM | –
15 | CCOC(=O)/C=C/c1ccc2c(c1)C(=O)C(=O)N2Cc1ccc(Br)cc1 | 50 nM | 290 nM | 30 nM | –
16 | CCOC(=O)/C=C/c1ccc2c(c1)C(=O)C(=O)N2Cc1ccc(OC)cc1 | 60 nM | 90 nM | 10 nM | –
17 | COc1ccc(CN2C(=O)C(=O)c3cc(/C=C/C(=O)N4CCOCC4)ccc32)cc1 | 4240 nM | 7380 nM | 720 nM | –
18 | COC(=O)/C=C/c1ccc2c(c1)C(=O)C(=O)N2Cc1cc(C)cc(C)c1 | 70 nM | 150 nM | 40 nM | –
19 | COC(=O)/C=C/c1ccc2c(c1)C(=O)C(=O)N2Cc1ccc(OC)cc1 | 30 nM | 30 nM | 3 nM | 37.2%
20 | COC(=O)/C=C/c1ccc2c(c1)C(O)C(=O)N2Cc1ccc(Br)cc1 (stereo not given) | 660 nM | 670 nM | 260 nM | –
21 | CCN1C(=O)C(=O)c2cc(/C=C/C(=O)OC)ccc21 | 210 nM | 400 nM | 170 nM | –
22 | COC(=O)/C=C/c1cccc2c1N(Cc1ccc(OC)cc1)C(=O)C2=O | > 10000 nM | > 10000 nM | 4130 nM | –
23 | COC(=O)/C=C/c1ccc2c(c1)C(=O)C(=O)N2Cc1ccc(C)cc1 | 30 nM | 40 nM | 40 nM | –
24 | COC(=O)/C=C/c1ccc2c(c1)C(O)C(=O)N2Cc1ccc(OC)cc1 (stereo not given) | 320 nM | 380 nM | 30 nM | –
25 | O=C1Nc2ccc(Cl)cc2C1=O | > 10000 nM | > 10000 nM | > 10000 nM | –
26 | COC(=O)/C=C/c1ccc2c(c1)C(=O)C(=O)N2Cc1ccccc1 | 70 nM | 40 nM | 40 nM | –

Row | SMILES | IC50 (HT-29) | IC50 (HepG2) | IC50 (K562 [1]) | Activity (K562 [2])
27 | O=C(/C=C/c1ccc2c(c1)C(=O)C(=O)N2Cc1ccc(Br)cc1)OCCO | 680 nM | 3660 nM | 50 nM | –
28 | COC(=O)/C=C/c1ccc2c(c1)C(=O)C(=O)N2CCOc1ccccc1 | 200 nM | 210 nM | 60 nM | –
29 | NC(=O)/C=C/c1ccc2c(c1)C(=O)C(=O)N2Cc1ccc(Br)cc1 | 550 nM | > 10000 nM | 300 nM | –
30 | O=C1Nc2ccc(Br)cc2C1=O | > 10000 nM | > 10000 nM | > 10000 nM | –
31 | COC(=O)/C=C/c1cccc2c1C(=O)C(=O)N2Cc1ccc(OC)cc1 | 3120 nM | 5490 nM | 350 nM | –
32 | COc1ccc(CN2C(=O)C(=O)c3cc(/C=C/C(=O)O)ccc32)cc1 | > 10000 nM | > 10000 nM | > 10000 nM | –
33 | CCCCOC(=O)/C=C/c1ccc2c(c1)C(=O)C(=O)N2Cc1ccc(Br)cc1 | 600 nM | 650 nM | 150 nM | –
34 | COC(=O)/C=C/c1ccc2c(c1)N(Cc1ccc(OC)cc1)C(=O)C2=O | > 10000 nM | > 10000 nM | 4860 nM | –
35 | COC(=O)/C=C/c1ccc2c(c1)C1(OCCO1)C(=O)N2Cc1ccc(OC)cc1 | > 10000 nM | > 10000 nM | 4890 nM | –
36 | COC(=O)/C=C/c1ccc2c(c1)C(=O)C(=O)N2Cc1ccc(C#N)cc1 | 50 nM | 50 nM | 30 nM | –
37 | COC(=O)/C=C/c1ccc2c(c1)C1(OCCO1)C(=O)N2Cc1ccc(Br)cc1 | 5110 nM | 7470 nM | 2630 nM | –
38 | COc1ccc(CN2C(=O)C(=O)c3cc(/C=C/C(=O)OCCO)ccc32)cc1 | 550 nM | 860 nM | 40 nM | –
39 | CCCCOC(=O)/C=C/c1ccc2c(c1)C(=O)C(=O)N2Cc1ccc(OC)cc1 | 420 nM | 630 nM | 40 nM | –
40 | COC(=O)/C=C/c1ccc2c(c1)C(=O)C(=O)N2Cc1ccccc1Br | 240 nM | 260 nM | 70 nM | –
41 | COc1ccc(CN2C(=O)C(=O)c3cc(/C=C/C(=O)OC(C)(C)C)ccc32)cc1 | 480 nM | 620 nM | 50 nM | –
42 | CC[C@@]1(O)C(=O)OCc2c1cc1n(c2=O)Cc2cc3ccccc3nc2-1 [CAMPTOTHECIN] | 60 nM | 50 nM | 40 nM | –
43 | CC(C)(C)OC(=O)/C=C/c1ccc2c(c1)C(=O)C(=O)N2Cc1ccc(Br)cc1 | 730 nM | 2050 nM | 290 nM | –
44 | COC(=O)/C=C/c1ccc2c(c1)C(=O)C(=O)N2Cc1cccc(Br)c1 | 240 nM | 170 nM | 30 nM | –
45 | Cc1ccc2c(c1)C(=O)C(=O)N2 | > 10000 nM | > 10000 nM | > 10000 nM | –
46 | COC(=O)/C=C/c1ccc2c(c1)C(=O)C(=O)N2 | 270 nM | 370 nM | 220 nM | –
47 | COC(=O)/C=C/c1ccc2c(c1)C(=O)C(=O)N2Cc1ccc2ccccc2c1 | 100 nM | 90 nM | 40 nM | –
48 | O=C1Nc2ccc(F)cc2C1=O [5-FLUOROISATIN] | > 10000 nM | > 10000 nM | > 10000 nM | –
49 | COc1ccc(CN2C(=O)C(=O)c3cc(/C=C/C(N)=O)ccc32)cc1 | 560 nM | 890 nM | 200 nM | –
50 | COC(=O)/C=C/c1ccc2c(c1)C(=O)C(=O)N2C | 300 nM | 530 nM | 340 nM | –
51 | COC(=O)/C=C/c1ccc2c(c1)/C(=N/O)C(=O)N2Cc1ccc(Br)cc1 | 3640 nM | 9960 nM | 2920 nM | –

Source: ChEMBL document CHEMBL3102854, “Design, synthesis and in vitro cytotoxicity evaluation of 5-(2-carboxyethenyl)isatin derivatives as anticancer agents” (Bioorg Med Chem Lett, 2014)
